Calls of active or inactive are those of the source. The calls are words filed in the database; no cut-off is given here.
How the values were obtained:
Mus musculus [1] = experiment: Evaluated in vivo for their ability to decrease plasma glucose levels in diabetic C57BL/KsJ ob/ob mouse at a dose 100 mg/kg/day, **p indicates <0.01; format: functional
Method in brief: (§1)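 Mice dosed orally once daily for 4 days; plasma glucose and insulin measured and expressed as percent change versus a vehicle-treated group (mean ± SE, 4-6 mice/group). NS is generally less than -15% change. Significance is versus vehicle-treated mice.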

Mus musculus [2] = experiment: Evaluated for their ability to decrease plasma insulin levels in mouse at a dose 100 mg/kg/day, **p indicates <0.01; format: functional
Method in brief: (§2)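 Diabetic db/db or ob/ob mice dosed orally once daily for 4 days. Plasma glucose and insulin reported as percent change from a vehicle-treated group. 4-6 mice per group. Significance set at p < 0.05 or p < 0.01 versus vehicle; NS means generally less than -15% change.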

[3] = molecular target: T1, Tyrosine-protein phosphatase non-receptor type 1 (Rattus norvegicus, UniProt P20417); experiment: Inhibition of PTPase activity in rat hepatic membrane at a concentration of 50 uM using pNPP as the substrate; format: cell membranes, Liver
T1 sequence (P20417 whole entry): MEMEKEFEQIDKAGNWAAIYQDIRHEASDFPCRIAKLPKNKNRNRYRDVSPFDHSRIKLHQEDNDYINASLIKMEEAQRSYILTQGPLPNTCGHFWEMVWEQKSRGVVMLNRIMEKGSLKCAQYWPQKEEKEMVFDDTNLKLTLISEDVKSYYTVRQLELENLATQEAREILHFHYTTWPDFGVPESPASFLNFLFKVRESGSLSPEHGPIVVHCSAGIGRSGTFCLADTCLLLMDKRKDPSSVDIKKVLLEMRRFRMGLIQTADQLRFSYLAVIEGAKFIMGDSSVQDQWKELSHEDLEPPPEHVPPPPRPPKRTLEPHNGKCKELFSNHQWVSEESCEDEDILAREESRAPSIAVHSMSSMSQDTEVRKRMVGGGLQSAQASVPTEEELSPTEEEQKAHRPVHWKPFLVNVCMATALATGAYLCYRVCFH
Method in brief: (§3)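 Liver membranes from male Sprague-Dawley rats (100-150 g), about 30 µg protein per well. Preincubated 10 min at 37 °C with compound in 1.25% DMSO in 50 mM HEPES pH 7.4. Then 6.33 mM pNPP for 30 min at 37 °C, stopped with NaOH. p-Nitrophenol read at 410 nm. Run in triplicate. Reported as percent of untreated control.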

[4] = molecular target: T2, Tyrosine-protein phosphatase non-receptor type 1 (Rattus norvegicus) (UniProt P20417); experiment: Inhibition of PTPase activity using recombinant r-PTP1B as the enzyme and IR-triphosphopeptide as substrate at 50 uM
T2 sequence (whole entry): T1 sequence (P20417 whole entry)
Method in brief: (§4)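 Rat recombinant PTP1B in 33 mM TRIS-HCl, 2 mM EDTA, 50 mM β-mercaptoethanol, pH 7.4 (about 1000-2000 nmol/min/mg). Preincubated 10 min at 37 °C with or without compound in HEPES buffer pH 7.4. Released phosphate read by malachite green-ammonium molybdate at 650 nm against a phosphate standard. Quadruplicates. IC50 by four-parameter logistic fit.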

Mus musculus [5] = experiment: Evaluated in vivo for their ability to decrease plasma glucose levels in diabetic C57BL/KsJ db/db mouse at a dose 100 mg/kg/day.,*p indicates <0.05; format: functional; method in brief: as §1
[6] = molecular target: T3, Tyrosine-protein phosphatase non-receptor type 1 (Mus musculus) (UniProt P35821); experiment: In vivo ability to decrease plasma glucose levels in diabetic C57BL/KsJ ob/ob mouse at a dose 100 mg/kg/day; format: functional, organism-based; method in brief: as §2
T3 sequence (whole entry): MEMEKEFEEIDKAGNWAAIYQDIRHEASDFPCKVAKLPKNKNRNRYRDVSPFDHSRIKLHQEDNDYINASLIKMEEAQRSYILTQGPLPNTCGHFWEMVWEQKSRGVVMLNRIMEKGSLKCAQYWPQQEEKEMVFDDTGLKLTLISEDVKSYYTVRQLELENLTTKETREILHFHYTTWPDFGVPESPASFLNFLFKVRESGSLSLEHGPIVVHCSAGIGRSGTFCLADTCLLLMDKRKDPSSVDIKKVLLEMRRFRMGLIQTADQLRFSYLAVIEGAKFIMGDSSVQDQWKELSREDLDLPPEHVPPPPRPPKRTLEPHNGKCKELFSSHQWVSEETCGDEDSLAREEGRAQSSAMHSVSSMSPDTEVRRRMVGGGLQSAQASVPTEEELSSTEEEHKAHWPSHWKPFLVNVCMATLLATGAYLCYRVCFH

[7] = molecular target: T2, Tyrosine-protein phosphatase non-receptor type 1 (Rattus norvegicus); experiment: Inhibition of PTPase (PTP1B) activity in rat hepatic membrane at 50 uM concentration, using pNPP as the substrate; format: cell membranes; conditions: Liver; method in brief: as §3
[8] = molecular target: T1, Tyrosine-protein phosphatase non-receptor type 1; experiment: Inhibition of PTPase activity using recombinant r-PTP1B and IR-triphosphopeptide as substrate; ND is no data.; method in brief: as §4
[9] = molecular target: T3, Tyrosine-protein phosphatase non-receptor type 1 (Mus musculus); experiment: Ability to decrease plasma insulin levels in mouse at a dose 100 mg/kg/day; format: functional, organism-based; method in brief: as §2
Mus musculus [10] = experiment: Evaluated in vivo for their ability to decrease plasma glucose levels in diabetic C57BL/KsJ db/db mouse at a dose 100 mg/kg/day, *p indicates <0.05; format: functional; method in brief: as §1
[11] = molecular target: T2, Tyrosine-protein phosphatase non-receptor type 1 (Rattus norvegicus); experiment: Inhibition of PTPase activity using recombinant Protein-tyrosine phosphatase 1B as the enzyme and IR-triphosphopeptide as substrate at 50 uM
Method in brief: (§5)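 Recombinant rat PTP1B (human 321-aa form assayed the same way), activity about 1000-2000 nmol/min/mg, preincubated with compound for 10 min at 37 °C in HEPES pH 7.4. The reaction is started with 50 µM triphosphorylated insulin receptor 1142-1153 dodecapeptide and run 30 min at 37 °C. Released phosphate read by malachite green-molybdate at 650 nm, in quadruplicate. Result is percent inhibition versus control.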

[12] = molecular target: T2, Tyrosine-protein phosphatase non-receptor type 1 (Rattus norvegicus); experiment: Inhibition of Protein-tyrosine phosphatase 1B activity in rat hepatic membrane at a concentration of 50 uM using pNPP as the substrate; format: cell membranes; conditions: Liver; method in brief: as §3
Mus musculus [13] = experiment: Evaluated in vivo for their ability to decrease plasma glucose levels in diabetic C57BL/KsJ db/db mouse at a dose 100 mg/kg/day; NS is non significant; format: functional, organism-based; method in brief: as §2
[14] = molecular target: T1, Tyrosine-protein phosphatase non-receptor type 1; experiment: Inhibition of PTPase activity using recombinant Protein-tyrosine phosphatase 1B and IR-triphosphopeptide as substrate; ND is no data.
Mus musculus [15] = experiment: Evaluated in vivo for their ability to decrease plasma glucose levels in diabetic C57BL/KsJ db/db mouse at a dose 100 mg/kg/day. *p indicates <0.05; format: functional; method in brief: as §1
[16] = molecular target: T2, Tyrosine-protein phosphatase non-receptor type 1 (Rattus norvegicus); experiment: Inhibition of PTPase activity using recombinant r-PTP1B as the enzyme and IR-triphosphopeptide as substrate at 10 uM; method in brief: as §5
Mus musculus [17] = experiment: Evaluated for their ability to decrease plasma insulin levels in mouse at a dose 100 mg/kg/day.; format: functional; method in brief: as §1
Mus musculus [18] = experiment: Evaluated in vivo for their ability to decrease plasma glucose levels in diabetic C57BL/KsJ ob/ob mouse at a dose 100 mg/kg/day.; format: functional; method in brief: as §1
[19] = molecular target: T1, Tyrosine-protein phosphatase non-receptor type 1; experiment: Inhibition of PTPase activity using recombinant r-PTP1B as the enzyme and IR-triphosphopeptide as substrate; method in brief: as §4
Mus musculus [20] = experiment: Evaluated for their ability to decrease plasma insulin levels in mouse at a dose 100 mg/kg/day; NS=not significant; format: functional, organism-based; method in brief: as §2
Mus musculus [21] = experiment: Evaluated in vivo for their ability to decrease plasma glucose levels in diabetic C57BL/KsJ db/db mouse at a dose 100 mg/kg/day.([…]); format: functional; method in brief: as §2
[22] = molecular target: T2, Tyrosine-protein phosphatase non-receptor type 1 (Rattus norvegicus); experiment: IC50 for PTPase activity, recombinant r-PTP1B as the enzyme .

Compound	Decrease [6]	inhibition [7] [%]	IC50 [8]	Decrease [9]	Decrease (Mus musculus [13])	further results
Cc1oc(-c2ccc(C(F)(F)F)cc2)nc1COc1cccc(/C(=C/Cn2oc(=O)[nH]c2=O)c2ccc(F)cc2)c1						Decrease (Mus musculus [1]): 34%; Decrease (Mus musculus [2]): 38%; Inhibition % [3]: 28%; inhibition [4]: 1.2%
CCC/C(=C/Cn1oc(=O)[nH]c1=O)c1cccc(OCc2nc(-c3ccc(C(F)(F)F)cc3)oc2C)c1	Not significant	58	Not significant	Not significant		Decrease (Mus musculus [5]): 55%
CC/C(=C/Cn1oc(=O)[nH]c1=O)c1cccc(OCc2nc(-c3ccc(C(F)(F)F)cc3)oc2C)c1	Not significant			Not significant		Decrease (Mus musculus [10]): 65%; inhibition [11]: 80%; inhibition [12]: 56%
C/C(Cn1oc(=O)[nH]c1=O)=C(\C)c1cccc(OCc2nc(-c3ccc(C(F)(F)F)cc3)oc2C)c1	Not significant			Not significant	inactive	IC50 [14]: Not significant; inhibition [12]: 54%
Cc1oc(-c2ccc(C(F)(F)F)cc2)nc1COc1cccc(C2CC2Cn2oc(=O)[nH]c2=O)c1 (stereo not given)	Not significant	51		Not significant		Decrease (Mus musculus [15]): 36%; inhibition [16]: 28%
C/C(=C\Cn1oc(=O)[nH]c1=O)c1cccc(OCc2nc(-c3ccc(C(F)(F)F)cc3)oc2-c2ccccc2)c1						Decrease (Mus musculus [17]): 30%; Decrease (Mus musculus [18]): 25%; IC50 [19]: 300 nM
C/C(=C\Cn1oc(=O)[nH]c1=O)c1ccc(OCCc2nc(-c3ccc(C(F)(F)F)cc3)oc2C)cc1	Not significant	63		Not significant	inactive	IC50 [19]: 1600 nM
CCCCCCCC/C(=C\Cn1oc(=O)[nH]c1=O)c1cccc(OCc2nc(-c3ccc(C(F)(F)F)cc3)oc2C)c1						Decrease (Mus musculus [20]): inactive; Decrease (Mus musculus [21]): 43%; IC50 [22]: 400 nM
CC/C(=C\c1cccc(OCc2nc(-c3ccc(C(F)(F)F)cc3)oc2C)c1)n1oc(=O)[nH]c1=O	Not significant	58	Not significant	Not significant		Decrease (Mus musculus [5]): 24%
Cc1oc(-c2ccc(C(F)(F)F)cc2)nc1COc1cccc(/C=C/Cn2oc(=O)[nH]c2=O)c1	Not significant	49	Not significant	Not significant	inactive	

— ChEMBL document CHEMBL1132971, “New azolidinediones as inhibitors of protein tyrosine phosphatase 1B with antihyperglycemic properties” (J Med Chem, 2000)
